Results taken from ChEMBL document CHEMBL2417450, “Antitumor properties of substituted (αE)-α-(1H-indol-3-ylmethylene)benzeneacetic acids or amides” (Bioorg Med Chem, 2013).
Activity calls are given as the source filed them. The calls are words filed in the database; no cut-off is given here.

System: DU-145
Assay: Decrease in total GSK3beta protein level in human DU145 cells at 1 uM after 72 hrs by Western blotting analysis
Type: functional, cell-based
Conditions: not given
How it was run: (§1)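 DU145 cells were treated 72 h, rinsed in PBS and lysed in 2% SDS buffer (50 mM Tris-HCl pH 6.8, protease inhibitors, 2 mM orthovanadate, 1 mM NaF, 1 mM pyrophosphate). Protein was quantified by BCA, and equal protein was run on 10% SDS-PAGE and blotted to nitrocellulose. Blots were blocked in 5% milk TBS-Tween 0.1%, detected by ECL and normalized to β-actin. Results are mean SEM of three experiments, with Student's t test versus control.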

SMILES | Activity
COc1ccc(/C(=C\c2cn(C(C)=O)c3ccc(OCc4ccccc4)cc23)C(=O)O)cc1 | Active

Molecular target: Glycogen synthase kinase-3 beta (Homo sapiens) (UniProt P49841)
Assay: Inhibition of GSK3beta phosphorylation at Ser9 in human DU145 cells at 0.1 uM after 72 hrs by Western blotting analysis
Type: cell-based
Conditions: DU-145
How it was run: as §1

Chain of Glycogen synthase kinase-3 beta (Homo sapiens) (P49841 whole entry, looked up): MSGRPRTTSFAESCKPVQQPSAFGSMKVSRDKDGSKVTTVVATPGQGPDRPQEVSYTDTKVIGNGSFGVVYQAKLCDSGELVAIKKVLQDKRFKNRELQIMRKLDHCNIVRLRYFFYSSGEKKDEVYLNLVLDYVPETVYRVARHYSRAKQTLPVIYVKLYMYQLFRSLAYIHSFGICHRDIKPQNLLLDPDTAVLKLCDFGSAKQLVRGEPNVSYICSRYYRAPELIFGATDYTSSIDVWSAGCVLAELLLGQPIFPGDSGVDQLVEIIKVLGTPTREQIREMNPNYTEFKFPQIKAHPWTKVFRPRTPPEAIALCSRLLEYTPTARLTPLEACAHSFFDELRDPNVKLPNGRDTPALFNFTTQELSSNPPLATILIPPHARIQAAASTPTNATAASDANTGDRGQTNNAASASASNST

inhibition | SMILES
inactive | COc1ccc(/C(=C\c2cn(C(C)=O)c3ccc(OCc4ccccc4)cc23)C(=O)O)cc1

System: DU-145
Assay: Effect on total AKT protein level in human DU145 cells at 0.1 uM after 72 hrs by Western blotting analysis
Type: functional, cell-based
Conditions: not given
How it was run: as §1

SMILES | Activity
COc1ccc(/C(=C\c2cn(C(C)=O)c3ccc(OCc4ccccc4)cc23)C(=O)O)cc1 | inactive

System: not listed separately
Assay: Cytotoxicity against human fibroblasts assessed as cell viability after 72 hrs by MTT assay relative to control
Type: cell-based, Fibroblast
Parameters: concentration or dose not given beside the values
Conditions: read-out: Activity

SMILES | viability at 72 h [%]
COc1ccc(/C(=C\c2c[nH]c3ccc(OCc4ccccc4)cc23)C(=O)O)cc1 | 85
COc1ccc(/C(=C\c2cn(C(C)=O)c3ccc(OCc4ccccc4)cc23)C(=O)O)cc1 | 85
COc1ccc(/C(=C\c2cn(C(C)=O)c3ccc(OCc4ccccc4)cc23)C(=O)O)cc1OC | 85
COc1ccc(/C(=C\c2c[nH]c3ccccc23)C(=O)O)cc1 | 85
O=C(O)/C(=C/c1c[nH]c2ccc(OCc3ccccc3)cc12)c1ccccc1 | 85

Molecular target: T1, AKT/p21CIP1 (Homo sapiens) (UniProt P38936+P31749)
Assay: Inhibition of AKT/p21CIP1 in human DU145 cells assessed as decrease in ratio of phosphorylated retinoblastoma level to unphosphorylated retinoblastoma level at 0.1 uM after 72 hrs by Western blotting analysis
Type: cell-based
Conditions: DU-145, 1 uM, in the assay text read “1 uM” for “0.1 uM”
How it was run: (§2)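 DU145 cells were treated 72 h and lysed in 2% SDS buffer. Equal protein was resolved by SDS-PAGE and probed for phospho-Rb Ser249/Thr252, total Rb (1:200 each) and α-tubulin. Bands were visualized on autoradiography film and read densitometrically relative to α-tubulin. The p-Rb/Rb ratio was compared with control. Results are mean SEM of three experiments, with Student's t test.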

inhibition | SMILES
Active | COc1ccc(/C(=C\c2cn(C(C)=O)c3ccc(OCc4ccccc4)cc23)C(=O)O)cc1

Molecular target: Glycogen synthase kinase-3 beta (Homo sapiens) (UniProt P49841)
Assay: Inhibition of GSK3beta phosphorylation at Ser9 in human DU145 cells at 1 uM after 72 hrs by Western blotting analysis
Type: cell-based
Conditions: DU-145
How it was run: as §1

inhibition | SMILES
inactive | COc1ccc(/C(=C\c2cn(C(C)=O)c3ccc(OCc4ccccc4)cc23)C(=O)O)cc1

System: Caco-2
Assay: Cytotoxicity against human Caco2 cells assessed as cell viability after 72 hrs by MTT assay
Type: functional, cell-based
Conditions: Caco-2, 72 h
How it was run: (§3)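 Cells were grown at 37 °C in humidified 5% CO2/95% air. DU145 and A549 were kept in DMEM with 10% FCS, glutamine and nonessential amino acids. LNCaP, KB and M14 were kept in RPMI with 10% FCS, and Caco2 in MEM with 10% FCS. For the MTT assay, 1 × 10^4 cells were seeded per well and preincubated 24 h, then treated 72 h (DMSO ≤0.1%). MTT (0.5% in PBS) was added 4 h before the end, formazan was dissolved in DMSO, and OD was read at 550 nm. Triplicates were run.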

SMILES | IC50 [µM]
COc1ccc(/C(=C\c2c[nH]c3ccc(OCc4ccccc4)cc23)C(=O)O)cc1 | > 100
COc1ccc(/C(=C\c2c[nH]c3ccccc23)C(=O)O)cc1 | > 100
O=C(O)/C(=C/c1c[nH]c2ccc(OCc3ccccc3)cc12)c1ccccc1 | 41.6

System: DU-145
Assay: Increase in p21 protein expression in human DU145 cells at 1 uM after 72 hrs by Western blotting analysis
Type: functional, cell-based
Conditions: not given
How it was run: as §1

SMILES | Activity
COc1ccc(/C(=C\c2cn(C(C)=O)c3ccc(OCc4ccccc4)cc23)C(=O)O)cc1 | Active

System: LNCaP
Assay: Cytotoxicity against human LNCAP cells assessed as cell viability after 72 hrs by MTT assay
Type: functional, cell-based
Conditions: not given
How it was run: as §3

SMILES | IC50 [µM]
COc1ccc(/C(=C\c2cn(C(C)=O)c3ccc(OCc4ccccc4)cc23)C(=O)O)cc1 | 85
COc1ccc(/C(=C\c2cn(C(C)=O)c3ccc(OCc4ccccc4)cc23)C(=O)O)cc1OC | > 100

System: DU-145
Assay: Effect on total ERK1/2 protein level in human DU145 cells at 1 uM after 72 hrs by Western blotting analysis
Type: functional, cell-based
Conditions: not given
How it was run: as §1

SMILES | Activity
COc1ccc(/C(=C\c2cn(C(C)=O)c3ccc(OCc4ccccc4)cc23)C(=O)O)cc1 | inactive

System: DU-145
Assay: Effect on total AKT protein level in human DU145 cells at 1 uM after 72 hrs by Western blotting analysis
Type: functional, cell-based
Conditions: not given
How it was run: as §1

SMILES | Activity
COc1ccc(/C(=C\c2cn(C(C)=O)c3ccc(OCc4ccccc4)cc23)C(=O)O)cc1 | inactive

Molecular target: T2, Mitogen-activated protein kinase; ERK1/ERK2 (Homo sapiens) (UniProt P27361+P28482)
Assay: Inhibition of ERK1/2 phosphorylation at Thr202/Tyr204 in human DU145 cells at 0.1 uM after 72 hrs by Western blotting analysis relative to control
Type: cell-based
Conditions: DU-145
How it was run: as §1

T2 sequence (P27361 whole entry, looked up): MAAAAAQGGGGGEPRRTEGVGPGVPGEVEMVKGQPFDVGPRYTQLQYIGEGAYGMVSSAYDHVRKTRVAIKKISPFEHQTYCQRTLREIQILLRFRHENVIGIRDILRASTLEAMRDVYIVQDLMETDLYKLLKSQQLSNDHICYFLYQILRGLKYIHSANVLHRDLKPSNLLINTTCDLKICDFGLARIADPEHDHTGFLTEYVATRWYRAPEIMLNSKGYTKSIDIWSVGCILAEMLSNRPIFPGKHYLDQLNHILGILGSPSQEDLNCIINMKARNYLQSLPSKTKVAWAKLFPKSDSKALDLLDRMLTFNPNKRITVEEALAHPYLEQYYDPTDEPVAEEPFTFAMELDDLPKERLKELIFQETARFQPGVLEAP
T2 sequence (P28482 whole entry, looked up): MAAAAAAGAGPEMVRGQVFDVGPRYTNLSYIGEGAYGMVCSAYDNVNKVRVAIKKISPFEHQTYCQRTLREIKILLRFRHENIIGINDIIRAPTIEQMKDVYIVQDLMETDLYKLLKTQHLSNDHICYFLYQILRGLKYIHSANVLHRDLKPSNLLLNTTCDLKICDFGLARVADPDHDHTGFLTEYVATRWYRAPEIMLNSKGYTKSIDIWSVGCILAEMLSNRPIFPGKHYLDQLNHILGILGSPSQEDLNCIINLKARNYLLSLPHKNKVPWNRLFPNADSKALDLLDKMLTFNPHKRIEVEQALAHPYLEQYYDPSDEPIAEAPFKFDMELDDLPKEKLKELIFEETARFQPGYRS

inhibition | SMILES
Active | COc1ccc(/C(=C\c2cn(C(C)=O)c3ccc(OCc4ccccc4)cc23)C(=O)O)cc1

System: DU-145
Assay: Effect on total ERK1/2 protein level in human DU145 cells at 0.1 uM after 72 hrs by Western blotting analysis
Type: functional, cell-based
Conditions: not given
How it was run: as §1

SMILES | Activity
COc1ccc(/C(=C\c2cn(C(C)=O)c3ccc(OCc4ccccc4)cc23)C(=O)O)cc1 | inactive

System: DU-145
Assay: Decrease in total GSK3beta protein level in human DU145 cells at 0.1 uM after 72 hrs by Western blotting analysis
Type: functional, cell-based
Conditions: 1 uM, in the assay text read “1 uM” for “0.1 uM”
How it was run: as §1

SMILES | Activity
COc1ccc(/C(=C\c2cn(C(C)=O)c3ccc(OCc4ccccc4)cc23)C(=O)O)cc1 | Active

System: DU-145
Assay: Cytotoxicity against human DU145 cells assessed as cell viability after 72 hrs by MTT assay
Type: functional, cell-based
Conditions: DU-145, 72 h
How it was run: as §3

SMILES | IC50 [µM]
COc1ccc(/C(=C\c2c[nH]c3ccc(OCc4ccccc4)cc23)C(=O)O)cc1 | 38.1
COc1ccc(/C(=C\c2cn(C(C)=O)c3ccc(OCc4ccccc4)cc23)C(=O)O)cc1 | 0.91
COc1ccc(/C(=C\c2cn(C(C)=O)c3ccc(OCc4ccccc4)cc23)C(=O)O)cc1OC | 1.05
COc1ccc(/C(=C\c2c[nH]c3ccccc23)C(=O)O)cc1 | > 100
O=C(O)/C(=C/c1c[nH]c2ccc(OCc3ccccc3)cc12)c1ccccc1 | 34.7

Molecular target: RAC-alpha serine/threonine-protein kinase (Homo sapiens) (UniProt P31749)
Assay: Inhibition of AKT phosphorylation at Ser473 in human DU145 cells at 0.1 uM after 72 hrs by Western blotting analysis relative to control
Type: cell-based
Conditions: DU-145
How it was run: as §1

Chain of RAC-alpha serine/threonine-protein kinase (Homo sapiens) (P31749 whole entry): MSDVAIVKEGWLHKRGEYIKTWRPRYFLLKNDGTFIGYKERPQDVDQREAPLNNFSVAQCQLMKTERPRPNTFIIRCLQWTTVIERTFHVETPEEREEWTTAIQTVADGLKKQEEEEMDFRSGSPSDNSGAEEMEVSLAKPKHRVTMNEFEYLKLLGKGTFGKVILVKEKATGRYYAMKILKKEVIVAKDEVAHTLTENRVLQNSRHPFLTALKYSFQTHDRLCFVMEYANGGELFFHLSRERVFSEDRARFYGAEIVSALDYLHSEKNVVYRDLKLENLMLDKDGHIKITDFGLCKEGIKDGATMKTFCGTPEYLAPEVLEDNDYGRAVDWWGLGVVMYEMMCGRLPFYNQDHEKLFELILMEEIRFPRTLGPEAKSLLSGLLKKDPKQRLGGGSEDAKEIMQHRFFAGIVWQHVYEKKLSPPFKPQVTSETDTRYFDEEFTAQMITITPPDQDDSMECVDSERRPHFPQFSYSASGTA

inhibition | SMILES
Active | COc1ccc(/C(=C\c2cn(C(C)=O)c3ccc(OCc4ccccc4)cc23)C(=O)O)cc1

System: KB
Assay: Cytotoxicity against human KB cells assessed as cell viability after 72 hrs by MTT assay
Type: functional, cell-based
Conditions: not given
How it was run: as §3

SMILES | IC50 [µM]
COc1ccc(/C(=C\c2c[nH]c3ccc(OCc4ccccc4)cc23)C(=O)O)cc1 | 38.5
COc1ccc(/C(=C\c2cn(C(C)=O)c3ccc(OCc4ccccc4)cc23)C(=O)O)cc1 | > 100
COc1ccc(/C(=C\c2cn(C(C)=O)c3ccc(OCc4ccccc4)cc23)C(=O)O)cc1OC | 96.7
COc1ccc(/C(=C\c2c[nH]c3ccccc23)C(=O)O)cc1 | > 100
O=C(O)/C(=C/c1c[nH]c2ccc(OCc3ccccc3)cc12)c1ccccc1 | 55.5

System: M14
Assay: Cytotoxicity against human M14 cells assessed as cell viability after 72 hrs by MTT assay
Type: functional, cell-based
Conditions: M14, 72 h
How it was run: as §3

SMILES | IC50 [µM]
COc1ccc(/C(=C\c2c[nH]c3ccc(OCc4ccccc4)cc23)C(=O)O)cc1 | 58.4
COc1ccc(/C(=C\c2cn(C(C)=O)c3ccc(OCc4ccccc4)cc23)C(=O)O)cc1 | > 100
COc1ccc(/C(=C\c2cn(C(C)=O)c3ccc(OCc4ccccc4)cc23)C(=O)O)cc1OC | 65.5
COc1ccc(/C(=C\c2c[nH]c3ccccc23)C(=O)O)cc1 | > 100
O=C(O)/C(=C/c1c[nH]c2ccc(OCc3ccccc3)cc12)c1ccccc1 | 95.2

Molecular target: T2, Mitogen-activated protein kinase; ERK1/ERK2 (Homo sapiens)
Assay: Inhibition of ERK1/2 phosphorylation at Thr202/Tyr204 in human DU145 cells at 1 uM after 72 hrs by Western blotting analysis relative to control
Type: cell-based
Conditions: DU-145
How it was run: as §1

inhibition [%] | SMILES
40 | COc1ccc(/C(=C\c2cn(C(C)=O)c3ccc(OCc4ccccc4)cc23)C(=O)O)cc1

Molecular target: RAC-alpha serine/threonine-protein kinase (Homo sapiens) (UniProt P31749)
Assay: Inhibition of AKT phosphorylation at Ser473 in human DU145 cells at 1 uM after 72 hrs by Western blotting analysis relative to control
Type: cell-based
Conditions: DU-145
How it was run: as §1

inhibition [%] | SMILES
20 | COc1ccc(/C(=C\c2cn(C(C)=O)c3ccc(OCc4ccccc4)cc23)C(=O)O)cc1

System: A549
Assay: Cytotoxicity against human A549 cells assessed as cell viability after 72 hrs by MTT assay
Type: functional, cell-based
Conditions: A549, 72 h
How it was run: as §3

SMILES | IC50 [µM]
COc1ccc(/C(=C\c2cn(C(C)=O)c3ccc(OCc4ccccc4)cc23)C(=O)O)cc1 | > 100
COc1ccc(/C(=C\c2cn(C(C)=O)c3ccc(OCc4ccccc4)cc23)C(=O)O)cc1OC | 54.8

System: DU-145
Assay: Increase in p21 protein expression in human DU145 cells at 0.1 uM after 72 hrs by Western blotting analysis
Type: functional, cell-based
Conditions: 1 uM, in the assay text read “1 uM” for “0.1 uM”
How it was run: as §1

SMILES | Activity
COc1ccc(/C(=C\c2cn(C(C)=O)c3ccc(OCc4ccccc4)cc23)C(=O)O)cc1 | Active

Molecular target: T1, AKT/p21CIP1 (Homo sapiens)
Assay: Inhibition of AKT/p21CIP1 in human DU145 cells assessed as decrease in ratio of phosphorylated retinoblastoma level to unphosphorylated retinoblastoma level at 1 uM after 72 hrs by Western blotting analysis
Type: cell-based
Conditions: DU-145
How it was run: as §2

inhibition | SMILES
Active | COc1ccc(/C(=C\c2cn(C(C)=O)c3ccc(OCc4ccccc4)cc23)C(=O)O)cc1
